Source: ChEMBL document CHEMBL1136457, “MexAB-OprM-specific efflux pump inhibitors in Pseudomonas aeruginosa. Part 1: discovery and early strategies for lead optimization” (2003)

Columns and labels:
Assay type in all cases: functional
Pseudomonas aeruginosa [1] = test: Minimum Potentiation Concentration of EPI required to achieve an 8-fold reduction in antibiotic MIC of AZT against MexAB-OprM pump system in Pseudomonas aeruginosa without horse serum
Method in brief: (§1)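 Broth microdilution in Mueller–Hinton broth, P. aeruginosa PAM1723, starting inoculum 10^6 CFU/mL, 18 h at 37 °C; run with and without 10% horse serum. Aztreonam MIC read by visual growth; MPC8 taken as lowest inhibitor concentration giving 8-fold reduction of aztreonam MIC.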

Pseudomonas aeruginosa [2] = test: Minimum Potentiation Concentration of EPI required to achieve an 8-fold reduction in antibiotic MIC of levofloxacin against MexABOprMover-expressing strain of Pseudomonas aeruginosa
Method in brief: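 P. aeruginosa PAM1723 in Mueller–Hinton broth, broth microdilution per NCCLS M7-A4, starting inoculum 10^6 CFU/mL, inhibitor titrated with levofloxacin; 18 h at 37 °C. Levofloxacin MIC read at 70% growth inhibition by OD 595 nm. Value is the inhibitor concentration giving an 8-fold drop in levofloxacin MIC, measured without serum.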

[3] = Ratio of potentiation of aztreonam (AZT) with 10% horse serum to without serum
Method in brief: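 Ratio of aztreonam MPC8 with 10% horse serum to MPC8 without serum, both from Mueller–Hinton broth microdilution against PAM1723 (10^6 CFU/mL, 18 h, 37 °C, visual growth read-out).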

Pseudomonas aeruginosa [4] = test: Minimum Potentiation Concentration of EPI required to achieve an 8-fold reduction in antibiotic MIC of AZT against MexAB-OprM pump system in Pseudomonas aeruginosa with 10% horse serum; method in brief: as §1

SMILES	MPC8 (Pseudomonas aeruginosa [1])	MPC8 (Pseudomonas aeruginosa [2]) [µg/mL]	Ratio [3]	MPC8 (Pseudomonas aeruginosa [4]) [µg/mL]
COC(C(=O)Nc1cccc(/C=C/c2nc(C(C)C)cs2)c1)c1ccccc1C(=O)O (configuration not stated)	20 µg/mL	10	8	160
CC(C)(C)c1csc(/C=C/c2cccc(NC(=O)Cc3ccccc3C(=O)O)c2)n1	<=0.63 ug ml-1	0.63	> 32	20
CC(C)c1csc(/C=C/c2cncc(NC(=O)Cc3ccccc3C(=O)O)c2)n1	5 µg/mL	2.5	2	10
CC(C)c1csc(/C=C/c2cccc(NC(=O)C(O)c3ccccc3C(=O)O)c2)n1 (configuration not stated)	2.5 µg/mL	–	16	40
CC(C)c1csc(/C=C/c2cccc(NC(=O)[C@@H]3OC(C)(C)O[C@H]3C(=O)O)c2)n1	20 µg/mL	–	2	40
O=C(Cc1ccccc1C(=O)O)Nc1cccc(/C=C/c2nc(C(F)(F)C(F)(F)F)cs2)c1	2.5 µg/mL	–	32	80
CC(C)c1csc(/C=C/c2cccc(NC(=O)[C@H]3OC(C)(C)O[C@@H]3C(=O)O)c2)n1	5 µg/mL	–	4	20
CC(C)c1csc(COc2ccnc(NC(=O)Cc3ccccc3C(=O)O)c2)n1	2.5 µg/mL	–	2	5
CC(C)c1csc(/C=C/c2cccc(NC(=O)Cc3ccccc3C(=O)O)c2)n1	<=0.63 ug ml-1	–	> 16	10
O=C(Cc1ccccc1C(=O)O)Nc1cccc(/C=C/c2nc(-c3ccccc3)cs2)c1	1.25 µg/mL	–	32	40
CC(C)(C)c1csc(/C=C/c2cccc(NC(=O)Cc3ncccc3C(=O)O)c2)n1	2.5 µg/mL	1.25	8	20
CC(C)c1csc(/C=C/c2cccc(NC(=O)Cc3ccccc3C(=O)O)n2)n1	20 µg/mL	>80	4	80
CCC(C)(C(N)=O)c1csc(/C=C/c2cccc(NC(=O)Cc3ccccc3C(=O)O)c2)n1 (configuration not stated)	20 µg/mL	80	2	40
CC(C)c1csc(CCc2ccnc(NC(=O)Cc3ccccc3C(=O)O)c2)n1	5 µg/mL	2.5	2	10
CC(C)c1csc(/C=C/c2ccnc(NC(=O)Cc3ccccc3C(=O)O)c2)n1	>10 µg/mL	0.31	–	10
